Results as given in ChEMBL document CHEMBL4265912, “Design, synthesis and identification of novel substituted 2-amino thiazole analogues as potential anti-inflammatory agents targeting 5-lipoxygenase” (Eur J Med Chem, 2018).
One block for each molecule: values may come before it.

Key:
[1] = Antioxidant activity assessed as DPPH radical scavenging activity at 20 uM measured after 30 mins; assay type: functional
Method in brief: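 Test compound at 20 μM added to 0.1 mM DPPH in methanol, incubated 30 min at room temperature in dark; absorbance read at 517 nm; ascorbic acid reference; percent scavenging calculated; three repeats, mean ± SEM.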

[2] = molecular target: T1, Polyunsaturated fatty acid 5-lipoxygenase (Homo sapiens) (UniProt P09917); assay: Inhibition of recombinant human 5-LOX expressed in Escherichia coli BL21 at 10 uM using arachidonic acid as substrate by UV-vis spectrophotometric method relative to control
T1 sequence (whole entry): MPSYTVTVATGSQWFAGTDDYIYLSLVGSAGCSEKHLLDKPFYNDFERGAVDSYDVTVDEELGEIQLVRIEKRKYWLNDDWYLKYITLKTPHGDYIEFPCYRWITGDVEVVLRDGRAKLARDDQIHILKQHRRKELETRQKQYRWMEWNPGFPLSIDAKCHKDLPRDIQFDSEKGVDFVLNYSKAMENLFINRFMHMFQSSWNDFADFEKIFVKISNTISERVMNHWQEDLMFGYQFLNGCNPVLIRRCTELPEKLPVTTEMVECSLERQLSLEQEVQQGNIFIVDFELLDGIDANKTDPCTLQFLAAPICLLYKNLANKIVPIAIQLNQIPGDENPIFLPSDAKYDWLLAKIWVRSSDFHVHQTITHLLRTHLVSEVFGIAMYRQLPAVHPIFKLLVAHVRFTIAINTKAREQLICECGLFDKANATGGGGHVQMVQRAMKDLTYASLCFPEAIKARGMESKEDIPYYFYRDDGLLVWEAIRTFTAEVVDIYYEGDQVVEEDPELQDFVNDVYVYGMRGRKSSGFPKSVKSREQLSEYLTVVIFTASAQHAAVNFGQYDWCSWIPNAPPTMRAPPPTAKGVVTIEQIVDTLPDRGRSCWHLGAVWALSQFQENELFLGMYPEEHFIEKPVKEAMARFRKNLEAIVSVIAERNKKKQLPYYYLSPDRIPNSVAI
Method in brief: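 Partially purified human 5-LOX, expressed in E. coli BL21 (IPTG induction, ammonium sulfate precipitation, 100000 × g supernatant). Buffer: 25 mM HEPES pH 7.3, EDTA, 10 mM CaCl2, 4 mM ATP; compound in 2% DMSO added at 4 °C; started with 30 μM AA. 5-HPETE read at 236 nm. Single point at 10 μM; IC50 from inhibition-versus-concentration curves; three repeats.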

[3] = molecular target: T2, Polyunsaturated fatty acid 5-lipoxygenase (Homo sapiens, UniProt P09917); assay: Inhibition of recombinant human 5-LOX expressed in Escherichia coli BL21 using arachidonic acid as substrate by UV-vis spectrophotometric method
T2 sequence (P09917 whole entry): T1 sequence (whole entry)
Method in brief: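 Partially purified human 5-LOX, expressed in E. coli BL21 (IPTG induction, ammonium sulfate precipitation, 100000 × g supernatant). Buffer: 25 mM HEPES pH 7.3, EDTA, 10 mM CaCl2, 4 mM ATP; compound in 2% DMSO added at 4 °C; started with 30 μM AA.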

[4] = molecular target: T1, Polyunsaturated fatty acid 5-lipoxygenase (Homo sapiens); assay: Inhibition of recombinant human 5-LOX pseudoperoxidase activity expressed in Escherichia coli BL21 assessed as compound redox activity by measuring decrease in 13(S)-HpODE product formation at 10 uM by UV-vis spectrophotometric method; set-up: scale not given: the % may be the effect or the level left
Method in brief: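 Pseudoperoxidase: 10 μM inhibitor (1:1 to substrate) starts reaction in 50 mM potassium phosphate pH 7.4, 0.3 mM CaCl2, 0.1 mM EDTA, 200 μM ATP, 10 μM 13(S)-HPODE with 5-LOX; loss of hydroperoxide followed at 234 nm over 300 s, relative to control.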

[5] = compound: COc1ccc(-c2nc(N(c3ccccc3)c3ccccc3)sc2C(=O)c2ccccc2)cc1; assay: Competitive inhibition of recombinant human 5-LOX expressed in Escherichia coli BL21 assessed as Km for substrate at 10 uM using arachidonic acid as substrate by Lineweaver-Burk plot analysis (reference value: 0.42 +/- 0.15 microM)
[6] = compound: O=C(NC(=S)N1CCN(c2ccccc2)CC1)c1ccccc1; assay: Mixed non-competitive inhibition of recombinant human 5-LOX expressed in Escherichia coli BL21 assessed as Km for substrate at 10 uM using arachidonic acid as substrate by Lineweaver-Burk plot analysis (reference value: 0.7761 +/- 0.22 microM)
[7] = compound: O=C(NC(=S)N1CCN(c2ccccc2)CC1)c1ccccc1; assay: Mixed non-competitive inhibition of recombinant human 5-LOX expressed in Escherichia coli BL21 assessed as Vmax for substrate at 5 uM using arachidonic acid as substrate by Lineweaver-Burk plot analysis (reference value: 0.48 +/- 0.02 nmol/min)
[8] = compound: O=C(NC(=S)N1CCN(c2ccccc2)CC1)c1ccccc1; assay: Mixed non-competitive inhibition of recombinant human 5-LOX expressed in Escherichia coli BL21 assessed as Km for substrate at 5 uM using arachidonic acid as substrate by Lineweaver-Burk plot analysis (reference value: 0.7761 +/- 0.22 microM)
[9] = compound: COc1ccc(-c2nc(N(c3ccccc3)c3ccccc3)sc2C(=O)c2ccccc2)cc1; assay: Competitive inhibition of recombinant human 5-LOX expressed in Escherichia coli BL21 assessed as Vmax for substrate at 10 uM using arachidonic acid as substrate by Lineweaver-Burk plot analysis (reference value: 0.39 +/- 0.02 nmol/min)
[10] = compound: COc1ccc(-c2nc(N(c3ccccc3)c3ccccc3)sc2C(=O)c2ccccc2)cc1; assay: Competitive inhibition of recombinant human 5-LOX expressed in Escherichia coli BL21 assessed as Vmax for substrate at 5 uM using arachidonic acid as substrate by Lineweaver-Burk plot analysis (reference value: 0.39 +/- 0.02 nmol/min)
[11] = compound: COc1ccc(-c2nc(N(c3ccccc3)c3ccccc3)sc2C(=O)c2ccccc2)cc1; assay: Competitive inhibition of recombinant human 5-LOX expressed in Escherichia coli BL21 assessed as Km for substrate at 5 uM using arachidonic acid as substrate by Lineweaver-Burk plot analysis (reference value: 0.42 +/- 0.15 microM)
[12] = compound: O=C(NC(=S)N1CCN(c2ccccc2)CC1)c1ccccc1; assay: Mixed non-competitive inhibition of recombinant human 5-LOX expressed in Escherichia coli BL21 assessed as Vmax for substrate at 10 uM using arachidonic acid as substrate by Lineweaver-Burk plot analysis (reference value: 0.48 +/- 0.02 nmol/min)

Molecule: O=C(NC(=S)N1CCOCC1)c1ccc(F)cc1
Activity [1]: 9.1%
inhibition [2]: 29.5%

Molecule: COc1ccc(-c2nc(N3CCCCC3)sc2C(=O)c2ccccc2)cc1
Activity [1]: 9.6%
inhibition [2]: 62%

Molecule: O=C(NC(=S)N1CCN(c2ccccc2)CC1)c1ccccc1
IC50 [3]: 1400 nM
Activity [4]: -46.2%
Activity [1]: 24.1%
inhibition [2]: 91.3%

Molecule: O=C(c1ccccc1)c1sc(N(c2ccccc2)c2ccccc2)nc1-c1ccccc1
Activity [1]: -4.7%
inhibition [2]: 48.6%

Molecule: COc1ccc(C(=O)NC(=S)N2CCCCC2)cc1
IC50 [3]: 3300 nM
Activity [1]: 21.8%
inhibition [2]: 86%

Molecule: O=C1O[C@H]([C@@H](O)CO)C(O)=C1O
Activity [1]: 84.1%

Molecule: O=C(c1ccccc1)c1sc(N2CCOCC2)nc1-c1ccc(F)cc1
Activity [1]: -0.8%
inhibition [2]: 50.2%

Molecule: CN(Cc1ccccc1)C(=S)NC(=O)c1ccccc1
Activity [1]: 18.4%
inhibition [2]: 80.7%

Molecule: CC(c1cc2ccccc2s1)N(O)C(N)=O (configuration not stated)
Activity [1]: 17.8%

Molecule: O=C(NC(=S)N1CCCCC1)c1ccccc1
Activity [1]: 23.7%
inhibition [2]: 56.8%

Molecule: COc1ccc(-c2nc(N(c3ccccc3)c3ccccc3)sc2C(=O)c2ccccc2)cc1
IC50 [3]: 900 nM
Activity [4]: 29.4%
Activity [1]: 11.8%
inhibition [2]: 92.8%

Molecule: O=C(c1ccccc1)c1sc(N2CCCCC2)nc1-c1ccccc1
IC50 [3]: 3100 nM
Activity [4]: 0.6%
Activity [1]: 8.5%
inhibition [2]: 85.2%

Molecule: O=C(c1ccccc1)c1sc(N2CCN(c3ccccc3)CC2)nc1-c1ccc([N+](=O)[O-])cc1
Activity [1]: 8.2%
inhibition [2]: 67.8%

Molecule: O=C(c1ccccc1)c1sc(N2CCN(c3ccccc3)CC2)nc1-c1ccccc1
Activity [1]: -0.7%
inhibition [2]: 38.3%

Molecule: CN(c1ccccc1)c1nc(-c2ccccc2)c(C(=O)c2ccccc2)s1
Activity [1]: 4.6%
inhibition [2]: 67.8%

Molecule: O=C(NC(=S)N1CCN(c2ccccc2)CC1)c1ccc([N+](=O)[O-])cc1
Activity [1]: 20.3%
inhibition [2]: 76.6%

Molecule: COc1ccc(C(=O)NC(=S)N(C)Cc2ccccc2)cc1
Activity [1]: 7.4%
inhibition [2]: 26.5%

Molecule: O=C(NC(=S)N1CCCCC1)c1ccc(F)cc1
IC50 [3]: 3800 nM
Activity [1]: 5.9%
inhibition [2]: 80.7%

Molecule: CN(Cc1ccccc1)c1nc(-c2ccccc2)c(C(=O)c2ccccc2)s1
Activity [1]: 3.6%
inhibition [2]: 53.1%

B1: Polyunsaturated fatty acid 5-lipoxygenase (Homo sapiens), P09917 (protein)
chain: T1 sequence (whole entry)
Km [5]: 1.51 µM
Km [6]: 0.767 µM
Vmax [7]: 0.4 nmol/min
Km [8]: 0.79 µM
Vmax [9]: 0.38 nmol/min
Vmax [10]: 0.38 nmol/min
Km [11]: 0.99 µM
Vmax [12]: 0.34 nmol/min

The next lines start with results.

inhibition [2]: 73.3%
Molecule: O=C(NC(=S)N(c1ccccc1)c1ccccc1)c1ccccc1
Activity [1]: 11.3%

inhibition [2]: 78.7%
Molecule: CN(C(=S)NC(=O)c1ccccc1)c1ccccc1
Activity [1]: 13.2%

inhibition [2]: 79.4%
Molecule: O=C(NC(=S)N1CCOCC1)c1ccccc1
Activity [1]: 19.1%

inhibition [2]: 68.3%
Molecule: COc1ccc(C(=O)NC(=S)N2CCOCC2)cc1
Activity [1]: 3.9%

inhibition [2]: 30.9%
Molecule: O=C(NC(=S)N(c1ccccc1)c1ccccc1)c1ccc([N+](=O)[O-])cc1
Activity [1]: 4.7%

inhibition [2]: 24.5%
Molecule: O=C(NC(=S)N1CCCC1)c1ccccc1
Activity [1]: 25.6%

inhibition [2]: 19.2%
Molecule: COc1ccc(C(=O)NC(=S)N(c2ccccc2)c2ccccc2)cc1
Activity [1]: 8.1%

inhibition [2]: 79.6%
Molecule: O=C(c1ccccc1)c1sc(N(c2ccccc2)c2ccccc2)nc1-c1ccc([N+](=O)[O-])cc1
Activity [1]: -2.8%

inhibition [2]: 36.8%
Molecule: COc1ccc(C(=O)NC(=S)N2CCN(c3ccccc3)CC2)cc1
Activity [1]: 3.7%

inhibition [2]: 75.3%
Molecule: O=C(c1ccccc1)c1sc(N2CCCC2)nc1-c1ccccc1
Activity [1]: -2.9%

inhibition [2]: 53.1%
Molecule: COc1ccc(-c2nc(N3CCN(c4ccccc4)CC3)sc2C(=O)c2ccccc2)cc1
Activity [1]: 7.8%

inhibition [2]: 23.6%
Molecule: O=C(NC(=S)N1CCN(c2ccccc2)CC1)c1ccc(F)cc1
Activity [1]: 6.3%

IC50 [3]: 2300 nM
Activity [4]: 2.1%
inhibition [2]: 85.3%
Molecule: O=C(c1ccccc1)c1sc(N2CCOCC2)nc1-c1ccccc1
Activity [1]: 9.5%

inhibition [2]: 17.7%
Molecule: COc1ccc(-c2nc(N(C)Cc3ccccc3)sc2C(=O)c2ccccc2)cc1
Activity [1]: -1.9%
